Values joined by “and” are separate entries in the source; they are usually repeats but may differ in a detail not shown here. Equal values may be shown once.
Test system: U2OS
Assay: Multiplex assay against U2OS
Assay type: toxicity, cell-based
Conditions: human
Method in brief: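 On a CQ1 microscope at 37°C and 5% CO2, live cells were imaged after compound addition. They had been stained at seeding with Hoechst33342, BioTracker Green Microtubule Cytoskeleton Dye, MitoTracker Red and Annexin V Alexa Fluor 680. CellPathfinder machine-learning gating assigned cells to Hoechst high-intensity objects or normal cells, normal cells to healthy, pyknosed or fragmented nuclei, and pyknosed cells to mitotic or apoptotic. Tubulin, mitochondrial-mass and membrane-permeability phenotypes are per cents of healthy-nucleus cells.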

[1] = 12 h, 1 µM, compound concentration 1 uM, replicate 1
[2] = 12 h, 1 µM, compound concentration 1 uM, replicate 2
[3] = 12 h, 10 µM, compound concentration 10 uM, replicate 1
[4] = 12 h, 10 µM, compound concentration 10 uM, replicate 2
[5] = 24 h, 1 µM, compound concentration 1 uM, replicate 1
[6] = 24 h, 1 µM, compound concentration 1 uM, replicate 2
[7] = 24 h, 10 µM, compound concentration 10 uM, replicate 1
[8] = 24 h, 10 µM, compound concentration 10 uM, replicate 2
[9] = 48 h, 10 µM, compound concentration 10 uM, replicate 1
[10] = 48 h, 10 µM, compound concentration 10 uM, replicate 2

CN[C@@H]1C[C@H]2O[C@@](C)([C@@H]1OC)n1c3ccccc3c3c4c(c5c6ccccc6n2c5c31)C(=O)NC4 [STAUROSPORINE]
Population Apoptotic (%) [1]: 53% | Population Fragmented Nuclei (%) [1]: 47% | Population Healthy Nuclei (%) [1]: 12% | Population Hoechst High Intensity Objects (%) [1]: 4% | Population Membrane Permeable-Phenotype (%) [1]: 89% | Population Mitochondria Different-Phenotype (%) [1]: 57% | Population Mitotic Cells (%) [1]: 46% | Population Normal (%) [1]: 95% | Population Pyknosed Nuclei (%) [1]: 40% | Population Tubulin-Different-Phenotype (%) [1]: 89% | Population Apoptotic (%) [2]: 62% | Population Fragmented Nuclei (%) [2]: 65% | Population Healthy Nuclei (%) [2]: 3% | Population Hoechst High Intensity Objects (%) [2]: 7% | Population Membrane Permeable-Phenotype (%) [2]: 100% | Population Mitochondria Different-Phenotype (%) [2]: 83% | Population Mitotic Cells (%) [2]: 37% | Population Normal (%) [2]: 92% | Population Pyknosed Nuclei (%) [2]: 30% | Population Tubulin-Different-Phenotype (%) [2]: 91% | Population Apoptotic (%) [3]: 51% and 87% and 83% | Population Fragmented Nuclei (%) [3]: 45% and 41% and 40% | Population Healthy Nuclei (%) [3]: 5% and 0% and 1% | Population Hoechst High Intensity Objects (%) [3]: 6% and 7% and 3% | Population Membrane Permeable-Phenotype (%) [3]: 94% and 100% and 71% | Population Mitochondria Different-Phenotype (%) [3]: 50% and 100% and 85% | Population Normal (%) [3]: 93% and 92% and 96% | Population Pyknosed Nuclei (%) [3]: 48% and 57% and 58% | Population Tubulin-Different-Phenotype (%) [3]: 94% and 100% | Population Apoptotic (%) [4]: 86% and 56% and 73% | Population Fragmented Nuclei (%) [4]: 26% and 64% and 42% | Population Healthy Nuclei (%) [4]: 15% and 6% and 12% | Population Hoechst High Intensity Objects (%) [4]: 15% and 8% | Population Membrane Permeable-Phenotype (%) [4]: 95% and 84% | Population Mitochondria Different-Phenotype (%) [4]: 75% and 71% and 84% | Population Normal (%) [4]: 84% and 91% | Population Pyknosed Nuclei (%) [4]: 29% and 45% | Population Tubulin-Different-Phenotype (%) [4]: 91% and 92% | Population Apoptotic (%) [5]: 93% | Population Fragmented Nuclei (%) [5]: 34% | Population Healthy Nuclei (%) [5]: 22% | Population Hoechst High Intensity Objects (%) [5]: 14% | Population Membrane Permeable-Phenotype (%) [5]: 96% | Population Mitochondria Different-Phenotype (%) [5]: 56% | Population Mitotic Cells (%) [5]: 6% | Population Normal (%) [5]: 85% | Population Pyknosed Nuclei (%) [5]: 42% | Population Tubulin-Different-Phenotype (%) [5]: 92% | Population Apoptotic (%) [6]: 94% | Population Fragmented Nuclei (%) [6]: 58% | Population Healthy Nuclei (%) [6]: 10% | Population Hoechst High Intensity Objects (%) [6]: 13% | Population Membrane Permeable-Phenotype (%) [6]: 95% | Population Mitochondria Different-Phenotype (%) [6]: 66% | Population Mitotic Cells (%) [6]: 5% | Population Normal (%) [6]: 86% | Population Pyknosed Nuclei (%) [6]: 31% | Population Tubulin-Different-Phenotype (%) [6]: 91% | Population Apoptotic (%) [7]: 93% and 90% and 94% | Population Fragmented Nuclei (%) [7]: 48% and 46% and 38% | Population Healthy Nuclei (%) [7]: 0% and 15% | Population Hoechst High Intensity Objects (%) [7]: 5% and 11% | Population Mitochondria Different-Phenotype (%) [7]: 50% and 45% | Population Mitotic Cells (%) [7]: 6% and 9% and 5% | Population Normal (%) [7]: 94% and 88% | Population Pyknosed Nuclei (%) [7]: 50% and 52% and 45% | Population Tubulin-Different-Phenotype (%) [7]: 50% and 100% and 94% | Population Apoptotic (%) [8]: 88% and 96% and 77% | Population Hoechst High Intensity Objects (%) [8]: 27% and 26% | Population Membrane Permeable-Phenotype (%) [8]: 95% and 92% | Population Mitochondria Different-Phenotype (%) [8]: 95% and 69% and 92% | Population Normal (%) [8]: 72% and 73% | Population Pyknosed Nuclei (%) [8]: 36% and 23% and 38% | Population Tubulin-Different-Phenotype (%) [8]: 95% and 92% | Population Apoptotic (%) [9]: 95% | Population Fragmented Nuclei (%) [9]: 51% and 55% | Population Healthy Nuclei (%) [9]: 0% | Population Hoechst High Intensity Objects (%) [9]: 7% and 11% | Population Mitochondria Different-Phenotype (%) [9]: 66% and 100% | Population Mitotic Cells (%) [9]: 4% | Population Normal (%) [9]: 92% and 88% | Population Pyknosed Nuclei (%) [9]: 47% and 43% | Population Tubulin-Different-Phenotype (%) [9]: 100% | Population Apoptotic (%) [10]: 89% and 100% | Population Fragmented Nuclei (%) [10]: 22% and 13% | Population Healthy Nuclei (%) [10]: 49% and 56% | Population Hoechst High Intensity Objects (%) [10]: 18% and 25% | Population Mitochondria Different-Phenotype (%) [10]: 96% and 92% | Population Mitotic Cells (%) [10]: 10% and 0% | Population Normal (%) [10]: 81% and 74% | Population Pyknosed Nuclei (%) [10]: 28% and 30% | Population Tubulin-Different-Phenotype (%) [10]: 96% and 92%

CN1CCN(C(=O)C(C)(C)c2ccc(C(=O)Nc3cn4cc(-c5cc(C(C)(C)C)cc(C(C)(C)C)c5)ccc4n3)cc2)CC1 [T3-CLK-N]
Population Apoptotic (%) [1]: 25% | Population Fragmented Nuclei (%) [1]: 8% | Population Healthy Nuclei (%) [1]: 81% | Population Hoechst High Intensity Objects (%) [1]: 8% | Population Membrane Permeable-Phenotype (%) [1]: 18% | Population Mitochondria Different-Phenotype (%) [1]: 20% | Population Mitotic Cells (%) [1]: 75% | Population Normal (%) [1]: 91% | Population Pyknosed Nuclei (%) [1]: 9% | Population Tubulin-Different-Phenotype (%) [1]: 18% | Total Cell Count [1]: 162 | Population Apoptotic (%) [2]: 28% | Population Fragmented Nuclei (%) [2]: 6% | Population Healthy Nuclei (%) [2]: 86% | Population Hoechst High Intensity Objects (%) [2]: 11% | Population Membrane Permeable-Phenotype (%) [2]: 14% | Population Mitochondria Different-Phenotype (%) [2]: 29% | Population Mitotic Cells (%) [2]: 71% | Population Normal (%) [2]: 88% | Population Pyknosed Nuclei (%) [2]: 6% | Population Tubulin-Different-Phenotype (%) [2]: 14% | Total Cell Count [2]: 72 | Population Apoptotic (%) [3]: 27% | Population Fragmented Nuclei (%) [3]: 5% | Population Healthy Nuclei (%) [3]: 87% | Population Hoechst High Intensity Objects (%) [3]: 3% | Population Membrane Permeable-Phenotype (%) [3]: 58% | Population Mitochondria Different-Phenotype (%) [3]: 20% | Population Mitotic Cells (%) [3]: 72% | Population Normal (%) [3]: 96% | Population Pyknosed Nuclei (%) [3]: 6% | Population Tubulin-Different-Phenotype (%) [3]: 34% | Total Cell Count [3]: 177 | Population Apoptotic (%) [4]: 50% | Population Fragmented Nuclei (%) [4]: 16% | Population Healthy Nuclei (%) [4]: 80% | Population Hoechst High Intensity Objects (%) [4]: 15% | Population Membrane Permeable-Phenotype (%) [4]: 56% | Population Mitochondria Different-Phenotype (%) [4]: 38% | Population Mitotic Cells (%) [4]: 50% | Population Normal (%) [4]: 84% | Population Pyknosed Nuclei (%) [4]: 3% | Population Tubulin-Different-Phenotype (%) [4]: 31% | Total Cell Count [4]: 120 | Population Apoptotic (%) [5]: 23% | Population Fragmented Nuclei (%) [5]: 9% | Population Healthy Nuclei (%) [5]: 80% | Population Hoechst High Intensity Objects (%) [5]: 9% | Population Membrane Permeable-Phenotype (%) [5]: 8% | Population Mitochondria Different-Phenotype (%) [5]: 14% | Population Mitotic Cells (%) [5]: 76% | Population Normal (%) [5]: 90% | Population Pyknosed Nuclei (%) [5]: 10% | Population Tubulin-Different-Phenotype (%) [5]: 15% | Total Cell Count [5]: 175 | Population Apoptotic (%) [6]: 33% | Population Fragmented Nuclei (%) [6]: 6% | Population Healthy Nuclei (%) [6]: 89% | Population Hoechst High Intensity Objects (%) [6]: 8% | Population Membrane Permeable-Phenotype (%) [6]: 13% | Population Mitochondria Different-Phenotype (%) [6]: 24% | Population Mitotic Cells (%) [6]: 66% | Population Normal (%) [6]: 91% | Population Pyknosed Nuclei (%) [6]: 4% | Population Tubulin-Different-Phenotype (%) [6]: 16% | Total Cell Count [6]: 97 | Population Apoptotic (%) [7]: 54% | Population Fragmented Nuclei (%) [7]: 9% | Population Healthy Nuclei (%) [7]: 83% | Population Hoechst High Intensity Objects (%) [7]: 2% | Population Membrane Permeable-Phenotype (%) [7]: 53% | Population Mitochondria Different-Phenotype (%) [7]: 27% | Population Mitotic Cells (%) [7]: 45% | Population Normal (%) [7]: 97% | Population Pyknosed Nuclei (%) [7]: 6% | Population Tubulin-Different-Phenotype (%) [7]: 39% | Total Cell Count [7]: 230 | Population Apoptotic (%) [8]: 50% | Population Fragmented Nuclei (%) [8]: 17% | Population Healthy Nuclei (%) [8]: 71% | Population Hoechst High Intensity Objects (%) [8]: 14% | Population Membrane Permeable-Phenotype (%) [8]: 48% | Population Mitochondria Different-Phenotype (%) [8]: 56% | Population Mitotic Cells (%) [8]: 50% | Population Normal (%) [8]: 85% | Population Pyknosed Nuclei (%) [8]: 10% | Population Tubulin-Different-Phenotype (%) [8]: 43% | Total Cell Count [8]: 144
